Experiments:
[1] = molecular target: T1, Glucose-6-phosphatase catalytic subunit 1 (Rattus norvegicus) (UniProt P43428); assay: Inhibition of glucose-6-phosphatase enzymatic activity in rat […] cells at 50 uM using G6P substrate incubated for 18 hrs by colorimetric assay; type: cell-based
T1 sequence (whole entry): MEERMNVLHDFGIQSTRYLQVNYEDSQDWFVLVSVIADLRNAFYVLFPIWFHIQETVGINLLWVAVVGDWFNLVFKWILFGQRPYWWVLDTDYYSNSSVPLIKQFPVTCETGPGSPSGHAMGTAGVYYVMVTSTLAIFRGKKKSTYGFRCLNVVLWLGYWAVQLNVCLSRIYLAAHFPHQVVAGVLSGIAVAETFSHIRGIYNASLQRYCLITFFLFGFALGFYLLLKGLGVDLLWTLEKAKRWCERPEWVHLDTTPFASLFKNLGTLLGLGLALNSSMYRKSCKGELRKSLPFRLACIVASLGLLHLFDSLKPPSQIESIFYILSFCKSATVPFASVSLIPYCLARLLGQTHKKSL
Summary of the method: (§1)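 H4IIE rat hepatoma cells at 90% confluence were treated 18 h with compound (1–100 μM; 0.1% DMSO control, 100 nM insulin reference). Cells were lysed in 15 mM phosphate buffer pH 6.5 with 0.05% Triton and 1.3 mM phenol, and lysate was incubated with 200 mM glucose-6-phosphate for 40 min at 37 °C. Glucose formed was read by glucose oxidase colorimetry at 505 nm and normalised to protein.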

C2C12 [2] = assay: Increase in glucose uptake in mouse C2C12 cells incubated for 18 hrs using [3H]-2-deoxy-D-glucose by liquid scintillation counting; type: functional, cell-based
Summary of the method: (§2)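 Differentiated confluent C2C12 myotubes were held 18 h in DMEM with 2% horse serum containing compound (6.25–100 μM; 0.1% DMSO vehicle control). Cells were equilibrated 30 min at 37 °C in Krebs phosphate buffer pH 7.4 with 5 mM glucose, rinsed glucose-free, then given 10 μM 2-deoxy-D-glucose plus 1 μCi/mL [3H]-2-deoxyglucose for 10 min at 37 °C. Cells were lysed in 0.1 M NaOH and counted by scintillation.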

[3] = molecular target: T2, Glucose-6-phosphatase catalytic subunit 1 (Rattus norvegicus, UniProt P43428); assay: Inhibition of glucose-6-phosphatase enzymatic activity in rat […] cells using G6P substrate incubated for 18 hrs by colorimetric assay; type: cell-based; summary of the method: as §1
T2 sequence (P43428 whole entry): T1 sequence (whole entry)

C2C12 [4] = assay: Increase in glucose uptake in mouse C2C12 cells incubated for 18 hrs using [3H]-2-deoxy-D-glucose by liquid scintillation counting relative to DMSO; type: functional; set-up: concentration or dose not given beside the values; summary of the method: as §2
[5] = Mus musculus, C2C12, read-out: EC50

Row | SMILES | inhibition [1] [%] | EC50 (C2C12 [2]; c2c12) | IC50 [3] [µM] | EC50 (C2C12 [2]; [5]) [µM] | Efficacy (C2C12 [4]) [%]
1 | O=C(/C=C/c1ccc(O)c(O)c1)OC[C@H]1O[C@@H](O[C@@H]2COC(=O)C2)[C@H](O)[C@@H](O)[C@@H]1O | 44 | Not Active | 13.9 |  | 
2 | COC(=O)C1=CO[C@@H](O[C@H]2O[C@H](CO)[C@@H](O)[C@H](O)[C@H]2O)[C@@H]2[C@H](C)O[C@@H](OC)C[C@H]12 |  |  |  | 25.9 | 120
3 | COc1cc(-c2oc3cc(O)cc(O)c3c(=O)c2O[C@@H]2O[C@H](CO)[C@@H](O)[C@H](O)[C@H]2O)ccc1O |  |  |  | 18.5 | 150
4 | O=C1C[C@H](O[C@@H]2O[C@H](CO)[C@@H](O)[C@H](O)[C@H]2O)CO1 [GOODYEROSIDE] | 19.6 |  | 391 | 25.6 | 124
5 | O=c1c(O[C@@H]2O[C@H](CO)[C@H](O)[C@H](O)[C@H]2O)c(-c2ccc(O)c(O)c2)oc2cc(O)cc(O)c12 [HYPEROSIDE] |  |  |  | 60.5 | 211
6 | O=C(/C=C/c1ccc(O)c(O)c1)OC[C@H]1O[C@@H](Oc2c(-c3ccc(O)cc3)oc3cc(O)cc(O)c3c2=O)[C@H](O)[C@@H](O)[C@@H]1O |  |  |  | 13.8 | 188
